Several values for one entry are separate records, joined by “and”; a condition that tells them apart may be missing. Equal entries are not always repeated. Entries after “also recorded” stand apart in the source; their conditions may differ. Where two headings read alike, the source gives them in different places. Marks after values point to notes of the source that are not given here.
Experiments:
FXI = FXI concentration; type: in vivo, human; settings: compared with placebo
Procedure, shortened: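 Healthy men randomised to the oral test compound (25/50/100 mg once daily or 25 mg twice daily) or placebo. Single dose day 1, washout days 2–3, repeat dosing days 4–11, final dose day 12, after an overnight fast of at least 10 h on profiling days. FXI concentration measured by microtitre-plate ELISA with polyclonal antibodies. Descriptive summary only.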

Safety and tolerability [1] = type: in vivo, human
[2] = tested on: activated partial thromboplastin time (aPTT); settings: whole blood or plasma, in vitro and ex vivo; cited from earlier work
prothrombin time (PT) = test: Prothrombin time; type: in vivo, human; settings: compared with placebo
[3] = BAY 2433334 pharmacokinetics in plasma and urine, Parts A and B; type: in vivo, human; settings: for tmax: median (range)
[4] = tested on: activated partial thromboplastin time (aPTT); test: aPTT; type: in vivo, human
Safety and tolerability [5] = type: in vivo, human; remark: listed apart in the source
Procedure, shortened: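 Randomised, single-blind, placebo-controlled dose escalation in healthy men, 36 on active and 12 on placebo. Adverse events counted as treatment-emergent if they began or worsened after first study medication, up to 7 days post-treatment. Also assessed: physical examination, vital signs, 12-lead ECG and clinical laboratory tests. All participants dosed at least once were analysed descriptively.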

C1 esterase inhibitor = C1 esterase inhibitor activity; type: in vivo, human; settings: compared with placebo
Procedure, shortened: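 Healthy men given the oral test compound (25, 50 or 100 mg once daily, or 25 mg twice daily) or placebo: single dose on day 1, washout days 2–3, dosing days 4–11, once-daily dose day 12. C1 esterase inhibitor activity measured in plasma by chromogenic substrate kit on a coagulation analyser, per manufacturer's instructions. Summarised descriptively, with no prespecified formal statistics.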

[6] = animal models; cited from earlier work
[7] = 25 mg multiple dose + midazolam
[8] = 25 mg treatment sequence, Total (N = 24)
[9] = 75 mg multiple dose + midazolam
[10] = 75 mg treatment sequence, Total (N = 24)
[11] = multiple once‐daily dosing for 9 consecutive days

CC[C@@H](C(=O)Nc1ccc(C(N)=O)c(F)c1)n1cc(OC)c(-c2cc(Cl)ccc2-n2cc(C(F)(F)F)nn2)cc1=O [BAY 2433334]
Effect on FXI concentrations (FXI): no significant effect | Adverse event(s) of special interest (Safety and tolerability [1]; [7]): 0 Number (%) | Study drug‐related adverse event(s) (Safety and tolerability [1]; [7]): 0 Number (%) | Study procedure‐related adverse event(s) (Safety and tolerability [1]; [7]): 0 Number (%) | Adverse event(s) of special interest (Safety and tolerability [1]; 25 mg multiple dose alone): 0 Number (%) | Study drug‐related adverse event(s) (Safety and tolerability [1]; 25 mg multiple dose alone): 0 Number (%) | Study procedure‐related adverse event(s) (Safety and tolerability [1]; 25 mg multiple dose alone): 1 (4.2%) Number (%) | Adverse event(s) of special interest (Safety and tolerability [1]; 25 mg single dose + midazolam): 0 Number (%) | Study drug‐related adverse event(s) (Safety and tolerability [1]; 25 mg single dose + midazolam): 0 Number (%) | Study procedure‐related adverse event(s) (Safety and tolerability [1]; 25 mg single dose + midazolam): 0 Number (%) | Adverse event(s) of special interest (Safety and tolerability [1]; [8]): 0 Number (%) | Study drug‐related adverse event(s) (Safety and tolerability [1]; [8]): 0 Number (%) | Study procedure‐related adverse event(s) (Safety and tolerability [1]; [8]): 4 (16.7%) Number (%) | Adverse event(s) of special interest (Safety and tolerability [1]; [9]): 0 Number (%) | Study drug‐related adverse event(s) (Safety and tolerability [1]; [9]): 0 Number (%) | Adverse event(s) of special interest (Safety and tolerability [1]; 75 mg multiple dose alone): 0 Number (%) | Study drug‐related adverse event(s) (Safety and tolerability [1]; 75 mg multiple dose alone): 0 Number (%) | Study procedure‐related adverse event(s) (Safety and tolerability [1]; 75 mg multiple dose alone): 0 Number (%) | Adverse event(s) of special interest (Safety and tolerability [1]; 75 mg single dose + midazolam): 0 Number (%) | Study drug‐related adverse event(s) (Safety and tolerability [1]; 75 mg single dose + midazolam): 0 Number (%) | Study procedure‐related adverse event(s) (Safety and tolerability [1]; 75 mg single dose + midazolam): 0 Number (%) | Adverse event(s) of special interest (Safety and tolerability [1]; [10]): 0 Number (%) | Study drug‐related adverse event(s) (Safety and tolerability [1]; [10]): 0 Number (%) | Study procedure‐related adverse event(s) (Safety and tolerability [1]; [10]): 2 (8.3%) Number (%) | Study drug‐related TEAEs (Safety and tolerability [1]; Part C): No study drug‐related TEAEs | Participants who discontinued study medication because of TEAEs (Safety and tolerability [1]; Part C, 75 mg): 2 participants | Prolongation of aPTT [2]: concentration‐dependent prolongation | Effect on PT (absolute and INR values) (prothrombin time (PT)): no effect | Dose proportionality of AUC and Cmax in plasma ([3]; 25–100 mg OD, single and multiple dosing, Part A): dose proportional; also recorded: appeared to increase dose proportionally | arithmetic mean renal elimination (%AE,ur) of unchanged drug ([3]; after multiple dosing): 10.1–13.5% | RLIN, range ([3]; after once‐daily administration): 1.03–1.08 | arithmetic mean renal elimination (%AE,ur) of unchanged drug ([3]; after single‐dose administration): 7.61–13.4 % of the dose | geometric mean terminal half‐life (t1/2), range across treatment groups ([3]; day 1): 14.0 to 15.9 h | tmax ([3]; day 1, 25 mg BID group): 3.00 (1.00–5.98) h | tmax ([3]; day 1, 25 mg OD): 2.00 (1.48–5.98) h | tmax ([3]; day 1, 50 mg OD): 2.00 (0.750–4.00) h | tmax ([3]; day 1, 100 mg OD): 3.97 (1.47–6.00) h | apparent oral clearance, geometric means ([3]; day 1, across treatment groups): 3.68 to 4.09 L/h | median time to Cmax, range across treatment groups ([3]; day 1, all treatment groups): 2.00 to 3.97 h | tmax ([3]; day 12, 25 mg BID): 1.50 (1.00–6.00) h | tmax ([3]; day 12, 25 mg OD): 4.00 (1.00–6.03) h | tmax ([3]; day 12, 50 mg OD): 3.00 (0.750–6.05) h | tmax ([3]; day 12, 100 mg OD): 4.00 (1.50–6.00) h | apparent oral clearance, geometric means ([3]; day 12, across treatment groups): 3.39 to 4.04 L/h | mean terminal half‐life (t1/2), range across treatment groups ([3]; day 12, after multiple dosing): 15.8 to 17.8 h | median time to Cmax, range across once‐daily groups ([3]; day 12, once‐daily dosing): 3.00 to 4.00 h | RAAUC geometric mean, range [3, 11]: 1.50–1.72 | RACmax geometric mean, range [3, 11]: 1.41–1.63 | Prolongation of aPTT ([4]; Parts A and B): dose‐dependent prolongation | first time point at which prolongation of aPTT was apparent ([4]; after dosing): 30 min | time of maximal aPTT prolongation after dosing ([4]; in vivo): approximately 4 h | Adverse event(s) of special interest: Bleeding (Safety and tolerability [5]; 25 mg BID): 0 Number (%) | Any adverse event(s) of special interest (Safety and tolerability [5]; 25 mg BID): 1 (11.1%) Number (%) | Any study drug‐related adverse event(s) (Safety and tolerability [5]; 25 mg BID): 0 Number (%) | Any study procedure‐related adverse event(s) (Safety and tolerability [5]; 25 mg BID): 2 (22.2%) Number (%) | TEAE: Medical device site urticaria (Safety and tolerability [5]; 25 mg BID): 1 (11.1%) Number (%) | Adverse event(s) of special interest: Investigations (Safety and tolerability [5]; 25 mg BID, Glutamate dehydrogenase increased): 1 (11.1%) ^e Number (%) | Adverse event(s) of special interest: Bleeding (Safety and tolerability [5]; 25 mg OD): 0 Number (%) | Any adverse event(s) of special interest (Safety and tolerability [5]; 25 mg OD): 1 (11.1%) Number (%) | Any study drug‐related adverse event(s) (Safety and tolerability [5]; 25 mg OD): 0 Number (%) | Any study procedure‐related adverse event(s) (Safety and tolerability [5]; 25 mg OD): 1 (11.1%) Number (%) | TEAE: Medical device site urticaria (Safety and tolerability [5]; 25 mg OD): 0 Number (%) | Adverse event(s) of special interest: Investigations (Safety and tolerability [5]; 25 mg OD, Amylase increased): 1 (11.1%) ^c Number (%) | Adverse event(s) of special interest: Bleeding (Safety and tolerability [5]; 50 mg OD): 0 Number (%) | Any adverse event(s) of special interest (Safety and tolerability [5]; 50 mg OD): 1 (11.1%) Number (%) | Any study drug‐related adverse event(s) (Safety and tolerability [5]; 50 mg OD): 0 Number (%) | Any study procedure‐related adverse event(s) (Safety and tolerability [5]; 50 mg OD): 3 (33.3%) Number (%) | TEAE: Medical device site urticaria (Safety and tolerability [5]; 50 mg OD): 0 Number (%) | Adverse event(s) of special interest: Investigations (Safety and tolerability [5]; 50 mg OD, Lipase increased): 1 (11.1%) ^d Number (%) | Adverse event(s) of special interest: Bleeding (Safety and tolerability [5]; 100 mg OD): 0 Number (%) | Any adverse event(s) of special interest (Safety and tolerability [5]; 100 mg OD): 1 (11.1%) Number (%) | Any study procedure‐related adverse event(s) (Safety and tolerability [5]; 100 mg OD): 1 (11.1%) Number (%) | TEAE: Medical device site urticaria (Safety and tolerability [5]; 100 mg OD): 1 (11.1%) Number (%) | Any study drug‐related adverse event(s) (Safety and tolerability [5]; 100 mg OD, Headache): 2 Number (%) and 2 (22.2%) ^b Number (%) | Adverse event(s) of special interest: Investigations (Safety and tolerability [5]; 100 mg OD, Lipase increased): 1 (11.1%) ^d Number (%) | Adverse events leading to discontinuation (Safety and tolerability [5]; Parts A or B): No adverse events leading to discontinuation | Adverse event(s) of special interest: Bleeding (Safety and tolerability [5]; Total BAY 2433334 (n = 36)): 0 Number (%) | Adverse event(s) of special interest: Investigations (Safety and tolerability [5]; Total BAY 2433334 (n = 36)): 4 (11.1%) Number (%) | Any adverse event(s) of special interest (Safety and tolerability [5]; Total BAY 2433334 (n = 36)): 4 (11.1%) Number (%) | Any study drug‐related adverse event(s) (Safety and tolerability [5]; Total BAY 2433334 (n = 36)): 2 (5.6%) Number (%) | Any study procedure‐related adverse event(s) (Safety and tolerability [5]; Total BAY 2433334 (n = 36)): 7 (19.4%) Number (%) | TEAE: Medical device site urticaria (Safety and tolerability [5]; Total BAY 2433334 (n = 36)): 2 (5.6%) Number (%) | Adverse events related to bleeding (Safety and tolerability [5]; all study parts): no clinically relevant adverse events related to bleeding | Serious adverse events (Safety and tolerability [5]; all study parts): no serious adverse events were reported | Tolerability (Safety and tolerability [5]; all study parts): well tolerated | Effects on vital signs, ECG or clinical laboratory investigations (Safety and tolerability [5]; other than the anticipated prolongation of aPTT): No clinically relevant effects | Effect on complement C1 esterase inhibitor activity (C1 esterase inhibitor): no significant effect | Reduction in thrombus weight [6]: dose‐dependent reductions

— publication PMC9311154 (British Journal of Clinical Pharmacology, 2022)
